Measured values pooled from the literature.
Compare with care: the assays were run in different laboratories.
Target: Megakaryocyte-associated tyrosine-protein kinase (MATK, Homo sapiens, UniProt P42679)
Sequence (P42679 1-507, as in one of the studies): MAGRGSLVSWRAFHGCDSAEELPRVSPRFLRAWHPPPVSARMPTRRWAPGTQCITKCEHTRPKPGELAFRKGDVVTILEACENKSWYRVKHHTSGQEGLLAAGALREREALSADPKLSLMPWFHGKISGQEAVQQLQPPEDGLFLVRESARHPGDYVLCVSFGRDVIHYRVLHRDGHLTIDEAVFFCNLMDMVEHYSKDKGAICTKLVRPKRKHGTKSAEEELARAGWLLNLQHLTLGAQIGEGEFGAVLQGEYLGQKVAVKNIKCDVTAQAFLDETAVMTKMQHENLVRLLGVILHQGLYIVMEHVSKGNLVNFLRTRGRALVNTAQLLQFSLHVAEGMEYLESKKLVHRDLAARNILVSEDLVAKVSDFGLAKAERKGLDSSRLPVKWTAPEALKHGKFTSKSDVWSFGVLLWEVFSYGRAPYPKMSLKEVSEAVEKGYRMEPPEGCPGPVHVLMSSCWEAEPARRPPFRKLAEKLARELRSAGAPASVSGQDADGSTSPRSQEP

Compound | observed | action | method | concentration | measurement | value
CCOCCn1cc(C(=O)Nc2ccc(-n3nc(-c4cccnc4)cc3C(F)(F)F)cn2)ccc1=O | cell-free assay |  | competition with immobilised ligand | 1 µM | remaining binding | 90%
O=C(Nc1cnn(-c2csc(C(=O)NC3COC3)c2)c1)Nc1ccccc1Cl | enzyme activity | inhibitor |  | 5 µM | remaining activity | 99.7%
COc1cc2ncnc(Nc3ccc(Oc4ccccc4)cc3C)c2cc1OC | enzyme activity | inhibitor |  | 1 µM | inhibition | 0%
CN(C(=O)c1ccccc1)c1cc(N(C)c2ccc3c(c2)CCc2ccc(C(=O)NCCN4CCOCC4)cc2C3=O)ccc1F | cell-free assay |  | competition with immobilised ligand | 1 µM | remaining binding | 84%
Cc1cnn2ncc(-c3ccnc(N(C)C)n3)c2c1 | binding |  |  | 1 µM | remaining binding | 100%
CN(C)C(=O)Cn1cc(-c2nc([C@@](C)(c3ccc(-c4cnc(N)nc4)cc3)C3CC3)no2)cn1 | cell-free assay |  | competition with immobilised ligand | 1 µM | remaining binding | 77%
CNC(=O)c1cc(Oc2ccc(NC(=O)Nc3ccc(Cl)c(C(F)(F)F)c3)cc2)ccn1 | cell-free assay |  |  | 0.5 µM | remaining signal | 114%
CNC(=O)c1ccc(Nc2ncc(C(F)(F)F)c(NCc3nccnc3N(C)S(C)(=O)=O)n2)cc1 | cell-free assay |  | competition with immobilised ligand | 0.1 µM | remaining binding | 37%
CC(C)(C)c1nc2c(s1)c1nc(N)ncc1c1ccc(NS(=O)(=O)c3c(F)cccc3F)c(F)c12 | enzyme activity | inhibitor | radiometric | 1 µM | remaining activity | 101%
c1nc2c(Nc3ccc4c(c3)OCCO4)nc(Nc3ccc4c(c3)OCCO4)nc2[nH]1 | enzyme activity | inhibitor |  | 10 µM | activity vs control | 49%
N#CCCc1ccc2c(c1)-c1[nH]c3ccc([N+](=O)[O-])cc3c1CC(=O)N2 | cell-free assay |  |  | 0.5 µM | remaining signal | 101%
CC(C)(O)[C@H]1CC[C@H](Nc2ccc3ncc(-c4cccc(C(F)(F)F)c4)n3n2)CC1 | enzyme activity | inhibitor |  | 1 µM | remaining activity | 102%
